From ChEMBL document CHEMBL1155937, “Substituted 3-((Z)-2-(4-nitrophenyl)-2-(1H-tetrazol-5-yl) vinyl)-4H-chromen-4-ones as novel anti-MRSA agents: synthesis, SAR, and in-vitro assessment” (Bioorg Med Chem Lett, 2008)
Converted amounts (≈) assume the structure as drawn.

What was measured:
[1] = pKa of the compound; type: physicochemical
Enterococcus faecalis = assay: Antibacterial activity against Enterococcus faecalis ATCC 29212 after 24 hrs by twofold serial dilution method; type: functional; settings: ATCC 29212, 24 h
Outline: (§1)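 CLSI agar-dilution MIC on Mueller Hinton agar with serial twofold drug dilutions. About 10⁴ CFU applied per spot by multipoint inoculator. Incubated at 35 °C and growth scored at 24 h. DMSO served as solvent control. S. aureus ATCC 29213 was the QC strain. Twofold differences were confirmed by a third repetition, and the more frequent result was reported.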

Staphylococcus aureus [2] = assay: Antibacterial activity against methicillin-resistant Staphylococcus aureus 032 after 24 hrs by twofold serial dilution method; type: functional
Outline: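 Agar dilution MIC per CLSI on Mueller Hinton agar with serial twofold drug dilutions. About 10⁴ CFU applied per spot with a multipoint inoculator, incubated at 35 °C, and growth scored at 24 h. DMSO served as solvent control. Twofold discrepancies were confirmed by a third repetition, and the more frequent value was reported.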

Staphylococcus aureus [3] = assay: Antibacterial activity against methicillin-sensitive Staphylococcus aureus ATCC 13709 Smith after 24 hrs by twofold serial dilution method; type: functional; outline: as §1
Streptococcus pneumoniae = assay: Antibacterial activity against Streptococcus pneumoniae ATCC 49619 after 24 hrs by twofold serial dilution method; type: functional; settings: ATCC 49619, 24 h
Outline: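 About 10⁴ CFU applied per spot. Incubated at 35 °C in 5% CO₂ and growth scored at 24 h. DMSO served as solvent control. Twofold differences were confirmed by a third repetition.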

Escherichia coli = assay: Antibacterial activity against Escherichia coli ATCC 25922 after 24 hrs by twofold serial dilution method; type: functional; settings: ATCC 25922, 24 h; outline: as §1

**Q.** Which pKa [1] does the source give for `O=c1c(-c2nnn[nH]2)coc2ccccc12` here?
**A.** Its pKa is 5.85.

**Q.** For `O=c1c(/C=C(/c2ccc([N+](=O)[O-])cc2)c2nnn[nH]2)coc2ccc(Br)cc12`, which MIC (Enterococcus faecalis) is on record?
**A.** Its MIC is > 32 µg/mL.

**Q.** What about the MIC (Staphylococcus aureus [2]) of the same molecule?
**A.** The MIC was > 32 µg/mL.

**Q.** What about the MIC (Staphylococcus aureus [3]) of the same molecule?
**A.** Its MIC is > 32 µg/mL.

**Q.** And the MIC (Streptococcus pneumoniae)?
**A.** Its MIC is > 32 µg/mL.

**Q.** And the MIC (Escherichia coli)?
**A.** Its MIC is > 32 µg/mL.

**Q.** For `Cc1cc2occ(/C=C(/c3ccc([N+](=O)[O-])cc3)c3nnn[nH]3)c(=O)c2cc1Cl`, which MIC (Enterococcus faecalis) is on record?
**A.** Its MIC is 16 µg/mL (≈ 39 µM).

**Q.** What about the MIC (Staphylococcus aureus [2]) of the same molecule?
**A.** The MIC was 4 µg/mL (≈ 9.76 µM).

**Q.** And the MIC (Staphylococcus aureus [3])?
**A.** Its MIC is 16 µg/mL (≈ 39 µM).

**Q.** And the MIC (Streptococcus pneumoniae)?
**A.** Its MIC is 16 µg/mL (≈ 39 µM).

**Q.** And the MIC (Escherichia coli)?
**A.** Its MIC is > 32 µg/mL.

**Q.** With `O=c1c(/C=C(/c2ccc([N+](=O)[O-])cc2)c2nnn[nH]2)coc2ccc(Cl)cc12` as the molecule, how does the MIC (Enterococcus faecalis) read?
**A.** Its MIC is > 32 µg/mL.

**Q.** And the MIC (Staphylococcus aureus [2])?
**A.** Its MIC is > 32 µg/mL.

**Q.** And the MIC (Staphylococcus aureus [3])?
**A.** Its MIC is > 32 µg/mL.

**Q.** What about the MIC (Streptococcus pneumoniae) of the same molecule?
**A.** The MIC was > 32 µg/mL.

**Q.** What about the MIC (Escherichia coli) of the same molecule?
**A.** Its MIC is > 32 µg/mL.

**Q.** With `Cc1cc(C)c2occ(/C=C(/c3ccc([N+](=O)[O-])cc3)c3nnn[nH]3)c(=O)c2c1` as the molecule, how does the MIC (Enterococcus faecalis) read?
**A.** The MIC was 16 µg/mL (≈ 41.1 µM).

**Q.** What about the MIC (Staphylococcus aureus [2]) of the same molecule?
**A.** The MIC was 2 µg/mL (≈ 5.14 µM).

**Q.** What about the MIC (Staphylococcus aureus [3]) of the same molecule?
**A.** Its MIC is 8 µg/mL (≈ 20.5 µM).

**Q.** And the MIC (Streptococcus pneumoniae)?
**A.** The MIC was 16 µg/mL (≈ 41.1 µM).

**Q.** What about the MIC (Escherichia coli) of the same molecule?
**A.** Its MIC is > 32 µg/mL.

**Q.** For `O=c1c(/C=C(/c2ccc([N+](=O)[O-])cc2)c2nnn[nH]2)coc2c(Cl)cc(Cl)cc12`, which MIC (Enterococcus faecalis) is on record?
**A.** Its MIC is 8 µg/mL (≈ 18.6 µM).

**Q.** And the MIC (Staphylococcus aureus [2])?
**A.** The MIC was 2 µg/mL (≈ 4.65 µM).

**Q.** And the MIC (Staphylococcus aureus [3])?
**A.** The MIC was 16 µg/mL (≈ 37.2 µM).

**Q.** And the MIC (Streptococcus pneumoniae)?
**A.** Its MIC is 1 µg/mL (≈ 2.32 µM).

**Q.** And the MIC (Escherichia coli)?
**A.** Its MIC is > 32 µg/mL.

**Q.** Which MIC (Enterococcus faecalis) does the source give for `Cc1ccc2occ(/C=C(/c3ccc([N+](=O)[O-])cc3)c3nnn[nH]3)c(=O)c2c1` here?
**A.** The MIC was > 32 µg/mL.

**Q.** What about the MIC (Staphylococcus aureus [2]) of the same molecule?
**A.** Its MIC is > 32 µg/mL.

**Q.** What about the MIC (Staphylococcus aureus [3]) of the same molecule?
**A.** The MIC was 8 µg/mL (≈ 21.3 µM).

**Q.** And the MIC (Streptococcus pneumoniae)?
**A.** Its MIC is > 32 µg/mL.

**Q.** What about the MIC (Escherichia coli) of the same molecule?
**A.** Its MIC is > 32 µg/mL.

**Q.** What does the source list for `O=c1c(/C=C(/c2ccc([N+](=O)[O-])cc2)c2nnn[nH]2)coc2ccc(F)cc12`?
**A.** MIC (Enterococcus faecalis): 4 µg/mL (≈ 10.5 µM); MIC (Staphylococcus aureus [2]): 0.5 µg/mL (≈ 1.32 µM); MIC (Staphylococcus aureus [3]): 8 µg/mL (≈ 21.1 µM); MIC (Streptococcus pneumoniae): 0.5 µg/mL (≈ 1.32 µM); MIC (Escherichia coli): > 32 µg/mL

**Q.** For `CC1(C)S[C@@H]2[C@H](NC(=O)[C@H](N)c3ccccc3)C(=O)N2[C@H]1C(=O)O` [AMPICILLIN], which MIC (Enterococcus faecalis) is on record?
**A.** The MIC was 0.5 µg/mL (≈ 1.43 µM).

**Q.** And the MIC (Staphylococcus aureus [2])?
**A.** Its MIC is > 32 µg/mL.

**Q.** What about the MIC (Staphylococcus aureus [3]) of the same molecule?
**A.** Its MIC is 0.25 µg/mL (≈ 0.715 µM).

**Q.** What about the MIC (Streptococcus pneumoniae) of the same molecule?
**A.** The MIC was 0.06 µg/mL (≈ 0.172 µM).

**Q.** What about the MIC (Escherichia coli) of the same molecule?
**A.** The MIC was > 32 µg/mL.

**Q.** With `O=C(O)c1cn(C2CC2)c2cc(N3CCNCC3)c(F)cc2c1=O` [CIPROFLOXACIN] as the molecule, how does the MIC (Enterococcus faecalis) read?
**A.** Its MIC is 0.5 µg/mL (≈ 1.51 µM).

**Q.** What about the MIC (Staphylococcus aureus [2]) of the same molecule?
**A.** Its MIC is > 32 µg/mL.

**Q.** What about the MIC (Staphylococcus aureus [3]) of the same molecule?
**A.** The MIC was 0.12 µg/mL (≈ 0.362 µM).

**Q.** What about the MIC (Streptococcus pneumoniae) of the same molecule?
**A.** The MIC was 2 µg/mL (≈ 6.04 µM).

**Q.** And the MIC (Escherichia coli)?
**A.** The MIC was > 32 µg/mL.

**Q.** What does the source list for `CC[C@H]1OC(=O)[C@H](C)[C@@H](O[C@H]2C[C@@](C)(OC)[C@@H](O)[C@H](C)O2)[C@H](C)[C@@H](O[C@@H]2O[C@H](C)C[C@H](N(C)C)[C@H]2O)[C@](C)(O)C[C@@H](C)C(=O)[C@H](C)[C@@H](O)[C@]1(C)O` [ERYTHROMYCIN]?
**A.** MIC (Enterococcus faecalis): 2 µg/mL (≈ 2.73 µM); MIC (Staphylococcus aureus [2]): > 32 µg/mL; MIC (Staphylococcus aureus [3]): 0.5 µg/mL (≈ 0.681 µM); MIC (Streptococcus pneumoniae): 0.12 µg/mL (≈ 0.164 µM); MIC (Escherichia coli): > 32 µg/mL
